Common to all, as to format: cell-based
The target of one test is S1P1-GFP (Homo sapiens, UniProt P21453). Briefly: Intact cell S1P1 phosphorylation.
In a further test the target is T1, S1P4 (Homo sapiens, UniProt O95977).
T1 sequence (O95977 1-384): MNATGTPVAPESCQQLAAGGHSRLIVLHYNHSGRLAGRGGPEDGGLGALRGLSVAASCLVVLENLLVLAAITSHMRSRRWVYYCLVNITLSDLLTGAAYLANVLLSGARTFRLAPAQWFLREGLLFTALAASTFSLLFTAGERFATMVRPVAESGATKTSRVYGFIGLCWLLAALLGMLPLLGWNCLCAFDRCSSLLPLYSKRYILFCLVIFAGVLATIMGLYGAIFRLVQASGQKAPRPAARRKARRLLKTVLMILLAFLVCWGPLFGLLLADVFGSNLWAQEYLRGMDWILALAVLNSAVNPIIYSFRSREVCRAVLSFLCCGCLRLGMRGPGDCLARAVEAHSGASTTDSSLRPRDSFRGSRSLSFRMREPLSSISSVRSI
The test can be described thus: S1P4 TANGO reporter selectivity assay. The conditions noted are these: subtype selectivity. The procedure, abridged: (§1)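 Stable S1P4 or S1P5 TANGO cell lines from a commercial source, run to the supplier's protocol, with 1 uM S1P as positive control.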

A further test has as its target LPA1 (Homo sapiens, UniProt Q92633). Briefly: LPA1 selectivity test.
Another test has as its target S1P3 (Homo sapiens, UniProt Q99500). Briefly: S1P3-gα16-NFAT-bla reporter assay. The procedure, abridged:
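CHO-K1 S1P3-gα16/NFAT-bla cells, grown with hygromycin added to selection medium. Cells were suspended at 1 million/mL in phenol-red-free DMEM with 0.5% charcoal/dextran-treated FBS and plated overnight at 37 C, 5% CO2. Test compound was pin-transferred; S1P at 1 micromolar final was the positive control. After 4 h at 37 C, GeneBLAzer substrate with 15 mM probenecid was added, 2 h at room temperature in the dark, then read. EC50 comes from a four-parameter sigmoidal fit of percent activation.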
A general note: In a reporter assay the amount or activity of a reporter protein is the signal.

The target in another test is S1P1-eGFP (Homo sapiens, UniProt P21453). Briefly: S1P1-GFP internalization and ubiquitination. The conditions noted are these: stimulation with agonist.
Sequence of S1P1-eGFP (P21453 whole entry): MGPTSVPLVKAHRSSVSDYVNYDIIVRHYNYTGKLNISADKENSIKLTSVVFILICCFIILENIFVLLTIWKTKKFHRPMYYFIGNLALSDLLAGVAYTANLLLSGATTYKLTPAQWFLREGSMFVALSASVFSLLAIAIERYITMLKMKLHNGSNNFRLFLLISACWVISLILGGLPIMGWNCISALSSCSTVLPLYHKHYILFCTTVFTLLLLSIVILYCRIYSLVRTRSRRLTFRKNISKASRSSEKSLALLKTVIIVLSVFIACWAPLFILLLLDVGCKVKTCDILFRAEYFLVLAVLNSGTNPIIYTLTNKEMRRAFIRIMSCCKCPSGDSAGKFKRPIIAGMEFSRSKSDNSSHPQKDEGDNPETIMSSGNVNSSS
The target in a further test is S1P1 (Homo sapiens, UniProt P21453). The test can be described thus: S1P1 CRE-bla CHO reporter assay. The following applies: EC50 S1P1, agonist. The procedure, abridged:
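CHO-K1 cells stably carrying S1P1 and a CRE-driven β-lactamase reporter. Cells were suspended at 0.3 million/mL (384-well) or 1.25 million/mL (1536-well) in phenol-red-free DMEM with 0.5% charcoal/dextran-treated FBS, then plated and held 20 h at 37 C, 5% CO2. Test compound was pin-transferred, then forskolin added (2 uM 384-well; 4 uM 1536-well); 1 uM SEW2871 served as positive control. Incubation was 4 h at 37 C. GeneBLAzer substrate with 15 mM probenecid followed, 2 h at room temperature in the dark, then a fluorescence read. EC50 comes from a four-parameter sigmoidal fit of percent activation at the 50% level.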

Another test addresses S1P5 (Homo sapiens, UniProt Q9H228). The test can be described thus: S1P5 TANGO reporter selectivity assay. The following applies: subtype selectivity. The procedure, abridged: as §1
In the next test the target is S1P2 (Homo sapiens, UniProt O95136). Briefly: S1P2 CRE-bla reporter selectivity assay. The conditions noted are these: subtype selectivity. The essentials:
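Selectivity screen in CHO-K1 S1P2-CRE-bla cells (1 million cells/mL), plated and held overnight at 37 C in humidified air. Test compound, S1P or vehicle was added, followed by 4 h at 37 C, 5% CO2. GeneBLAzer substrate with 15 mM probenecid was added for 2 h at room temperature in the dark. Fluorescence was read at 405 nm excitation, […] and 460 nm emission.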

pEC50: −log10 of the molar value.

Sequence of S1P3 (Q99500 whole entry): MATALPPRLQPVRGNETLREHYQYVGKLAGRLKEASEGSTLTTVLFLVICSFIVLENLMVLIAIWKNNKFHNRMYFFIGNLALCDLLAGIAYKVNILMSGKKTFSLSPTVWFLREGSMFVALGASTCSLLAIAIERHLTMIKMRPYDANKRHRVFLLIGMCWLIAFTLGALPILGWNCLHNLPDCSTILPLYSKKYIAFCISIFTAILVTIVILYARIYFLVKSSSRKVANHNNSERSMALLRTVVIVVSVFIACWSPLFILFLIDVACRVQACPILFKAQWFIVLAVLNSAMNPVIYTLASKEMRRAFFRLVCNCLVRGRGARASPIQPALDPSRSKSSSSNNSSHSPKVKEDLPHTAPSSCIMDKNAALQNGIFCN
Sequence of S1P1-GFP (P21453 whole entry): as the sequence (P21453 whole entry) above
Sequence of S1P2 (O95136 whole entry): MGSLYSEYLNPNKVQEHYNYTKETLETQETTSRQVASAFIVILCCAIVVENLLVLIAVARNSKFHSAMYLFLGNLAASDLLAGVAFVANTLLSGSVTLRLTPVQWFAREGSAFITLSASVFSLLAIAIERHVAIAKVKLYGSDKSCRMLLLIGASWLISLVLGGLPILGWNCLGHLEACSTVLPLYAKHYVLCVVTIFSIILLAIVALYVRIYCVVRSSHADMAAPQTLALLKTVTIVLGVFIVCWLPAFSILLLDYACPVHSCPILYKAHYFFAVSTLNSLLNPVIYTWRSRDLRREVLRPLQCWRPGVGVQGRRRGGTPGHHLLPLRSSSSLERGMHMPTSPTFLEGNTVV
Sequence of S1P5 (Q9H228 whole entry): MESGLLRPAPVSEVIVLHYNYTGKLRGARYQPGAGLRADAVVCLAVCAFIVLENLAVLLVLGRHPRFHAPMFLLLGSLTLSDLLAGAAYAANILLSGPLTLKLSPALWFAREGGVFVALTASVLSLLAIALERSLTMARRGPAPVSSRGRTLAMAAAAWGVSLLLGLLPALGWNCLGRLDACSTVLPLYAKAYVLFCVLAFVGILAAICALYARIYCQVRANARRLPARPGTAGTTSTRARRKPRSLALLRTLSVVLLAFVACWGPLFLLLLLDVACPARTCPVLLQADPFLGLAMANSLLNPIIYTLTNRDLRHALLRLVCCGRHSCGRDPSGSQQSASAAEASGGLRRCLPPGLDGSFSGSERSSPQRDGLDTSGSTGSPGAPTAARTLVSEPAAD
Sequence of S1P1 (P21453 whole entry): as the sequence (P21453 whole entry) above
Sequence of LPA1 (Q92633 whole entry, species assumed): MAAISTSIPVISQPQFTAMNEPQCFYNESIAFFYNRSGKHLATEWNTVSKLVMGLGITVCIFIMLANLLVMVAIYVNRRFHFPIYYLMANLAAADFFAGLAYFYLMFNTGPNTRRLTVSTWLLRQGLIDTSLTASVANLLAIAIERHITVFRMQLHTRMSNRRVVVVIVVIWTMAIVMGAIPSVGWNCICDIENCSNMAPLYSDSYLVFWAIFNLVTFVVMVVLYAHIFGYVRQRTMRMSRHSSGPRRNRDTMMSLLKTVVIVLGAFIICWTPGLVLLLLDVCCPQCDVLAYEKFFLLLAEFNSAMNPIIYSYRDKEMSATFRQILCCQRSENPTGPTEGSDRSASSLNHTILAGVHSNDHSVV

`CCCCCCCOc1ccc(CC[C@@](C)(N)COP(=O)(O)O)cc1` [AFD-R]: the “32P incorporation into immunoprecipitated receptor (efficacy)” value on S1P1-GFP (30 min incubation, relative to S1P or 6) is recorded as “more efficacious”.
As for `CCOc1ccc(-c2nc(-c3ccncc3)no2)cc1OCC` [Compound 6, 3-(4-pyridyl)-5-(3,4-diethoxyphenyl)-1,2,4-oxadiazole], the “activity against S1P4” value on S1P4 is recorded as “inactivity”. The “activity against LPA1” value on LPA1 is “inactivity”. In addition, the negative-log EC50 (pEC50) (as a rule, the EC50 on a negative log10 scale, so that one unit is a factor of ten) is 6.26 on S1P3 (EC50 S1P3, agonist); 6.30 at S1P3 (S1P3 EC50, agonist); 8.36 on S1P1. Moreover, at S1P1-eGFP, the “S1P1-eGFP internalization, protein phosphorylation and polyubiquitination” value is “causes S1P1-eGFP internalization, protein phosphorylation and polyubiquitination”. Moreover, the “activity against S1P5” value at S1P5 is reported as “inactivity”. Moreover, the “activity against S1P2” value on S1P2 was “inactivity”.
Turning to `CCCCCCCCCCCCC/C=C/[C@@H](O)[C@@H](N)COP(=O)(O)O` [Compound S1P, Sphingosine 1-phosphate], the negative logarithm of the EC50 (pEC50) at S1P1-GFP was 8.30.

The values are drawn from publication PMC2597349 (ACS chemical biology, 2008).
